Data published in ChEMBL document CHEMBL1125117, “Substituted 1,3-dihydro-2H-pyrrolo[2,3-b]pyridin-2-ones as potential antiinflammatory agents” (1990).

How the values were obtained:
Rattus norvegicus [1] = test: In vivo inhibitory activity against cells in reverse passive Arthus reaction (RPAR) assay at dose 25 mg/kg in the pleural cavity of rats.; format: functional
Procedure, shortened: (§1)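 Male rats, five per group, dosed orally 1 h before iv BSA antigen (5 mg). Rabbit anti-BSA IgG (0.5 mg) given intrapleurally 30 min later. At 4 h, pleural exudate volume was measured and neutrophils counted (Coulter) after saline-EDTA lavage. Reported as % reduction in cells and fluid relative to control.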

Rattus norvegicus [2] = test: In vivo inhibitory activity against fluid in reverse passive Arthus reaction (RPAR) assay at dose 25 mg/kg in the pleural cavity of rats.; format: functional; procedure, shortened: as §1
[3] = biological target: T1, Polyunsaturated fatty acid 5-lipoxygenase (Homo sapiens) (UniProt P09917); test: In vitro inhibitory activity against 5-lipoxygenase in human polymorphonuclear (PMN) cells; details: concentration not given here
T1 sequence (whole entry): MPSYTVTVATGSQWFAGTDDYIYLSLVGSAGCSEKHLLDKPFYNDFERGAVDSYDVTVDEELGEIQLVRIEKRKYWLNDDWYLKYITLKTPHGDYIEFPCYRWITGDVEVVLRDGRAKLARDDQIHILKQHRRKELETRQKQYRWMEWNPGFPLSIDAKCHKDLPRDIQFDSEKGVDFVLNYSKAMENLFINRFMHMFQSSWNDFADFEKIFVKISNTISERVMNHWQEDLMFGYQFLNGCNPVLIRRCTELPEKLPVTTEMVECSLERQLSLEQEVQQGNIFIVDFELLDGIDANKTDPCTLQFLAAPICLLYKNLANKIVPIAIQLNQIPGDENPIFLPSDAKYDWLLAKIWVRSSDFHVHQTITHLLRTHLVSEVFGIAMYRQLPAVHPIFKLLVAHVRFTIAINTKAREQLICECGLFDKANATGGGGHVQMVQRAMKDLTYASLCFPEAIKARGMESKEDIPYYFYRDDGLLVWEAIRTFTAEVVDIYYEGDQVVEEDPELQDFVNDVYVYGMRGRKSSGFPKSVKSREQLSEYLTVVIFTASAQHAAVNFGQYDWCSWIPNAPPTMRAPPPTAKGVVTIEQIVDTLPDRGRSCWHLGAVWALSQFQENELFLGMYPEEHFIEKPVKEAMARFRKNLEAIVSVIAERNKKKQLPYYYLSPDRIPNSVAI
Procedure, shortened: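 Human PMN neutrophils (2×10^7 cells/mL) in HEPES buffer with 1 mM CaCl2, preincubated 4 min with test compound in DMSO vehicle. Then stimulated with [14C]arachidonic acid plus calcium ionophore A23187 for 5 min and stopped with methanol. 5-HETE was quantitated by HPLC. Reported as % inhibition versus vehicle, tested at 15 μM.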

Rattus norvegicus [4] = test: In vivo antiinflammatory activity against edema formation in the injected(primary) paw of the rat(before edema stimulation) at dose 25 mg/kg; format: functional
Procedure, shortened: (§2)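 Adjuvant arthritis in rats, prophylactic regimen. Oral dosing began 1 h before challenge and continued for 21 consecutive days. Heat-killed M. tuberculosis in paraffin oil (6 mg/mL), 0.1 mL injected into the left hind paw, with methylcellulose-treated controls. Both hind paw volumes measured by plethysmograph on day 21. Reported as % change relative to control.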

Rattus norvegicus [5] = test: In vivo antiinflammatory activity against edema formation in the injected(primary) paw of the rat(after edema stimulation) at dose 25 mg/kg; format: functional
Procedure, shortened: (§3)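 Adjuvant arthritis in rats, therapeutic regimen. Heat-killed M. tuberculosis in paraffin oil (6 mg/mL), 0.1 mL injected into the left hind paw. Lesion allowed to develop 7 days before the first oral dose, with methylcellulose-treated controls. Paw volumes measured by plethysmograph, final reading on day 21. Reported as % change in paw volume relative to control.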

Rattus norvegicus [6] = test: In vivo effect on prostaglandin and leukotriene mediated production in rat pleural cavity was assessed by the inhibition of TXB2 in 5-lipoxygenase/ cyclooxygenase at dose 25 mg/kg; format: functional
Procedure, shortened: (§4)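 Rat reversed passive Arthus pleurisy, oral dosing 1 h before challenge. BSA given iv (5 mg), then rabbit anti-BSA IgG intrapleurally 30 min later. At 4 h, exudate was collected into indomethacin/NDGA and its volume recorded. Neutrophils were counted by Coulter counter. TXB2 and LTE4 in ethanol-extracted supernatant were measured by RIA with tritiated recovery spikes. Reported as % inhibition versus control.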

[7] = biological target: Cyclooxygenase (Homo sapiens) (UniProt P35354+P23219); test: In vitro inhibitory activity against Prostaglandin G/H synthase in human platelets; set-up: concentration or dose not given beside the values; details: concentration not given here
Procedure, shortened: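 Human platelets (2×10^5/mL) in HEPES buffer with 0.5 mM EGTA and 1.5 mM CaCl2, incubated 4 min with compound in DMSO vehicle. Then given [14C]arachidonic acid and A23187 ionophore for 5 min and stopped with methanol. HHT was measured by reverse-phase HPLC. Reported as % inhibition of HHT versus vehicle, at 15 μM.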

Rattus norvegicus [8] = test: In vivo effect on prostaglandin and leukotriene mediated production in rat pleural cavity was assessed by the inhibition of cell influx in 5-lipoxygenase/ cyclooxygenase at dose 25 mg/kg; format: functional; procedure, shortened: as §4
Rattus norvegicus [9] = test: In vivo antiinflammatory activity against edema formation in the noninjected(secondary) paw of the rat (before edema stimulation) at dose 25 mg/kg; format: functional; procedure, shortened: as §2
Rattus norvegicus [10] = test: In vivo antiinflammatory activity against edema formation in the noninjected(secondary) paw of the rat (after edema stimulation) at dose 25 mg/kg; format: functional; procedure, shortened: as §3
Rattus norvegicus [11] = test: In vivo effect on prostaglandin and leukotriene mediated production in rat pleural cavity was assessed by the inhibition of fluid volume in 5-lipoxygenase/ cyclooxygenase at dose 25 mg/kg; format: functional; details: for Inhibition: 25 mg/kg; for inhibition in vivo at 25 mg/kg: Rattus norvegicus, Pleural cavity; procedure, shortened: as §4
Rattus norvegicus [12] = test: In vivo antiinflammatory activity against edema formation in the noninjected(secondary) paw of the rat (after edema stimulation) at dose 2.0 mg/kg; format: functional
Rattus norvegicus [13] = test: In vivo effect on prostaglandin and leukotriene mediated production in rat pleural cavity was assessed by the inhibition of fluid volume in 5-lipoxygenase/ cyclooxygenase at dose 1.0 mg/kg; format: functional; procedure, shortened: as §4
Rattus norvegicus [14] = test: In vivo effect on prostaglandin and leukotriene mediated production in rat pleural cavity was assessed by the inhibition of cell influx in 5-lipoxygenase/ cyclooxygenase at dose 1.0 mg/kg; format: functional; procedure, shortened: as §4
Rattus norvegicus [15] = test: In vivo antiinflammatory activity against edema formation in the noninjected(secondary) paw of the rat (before edema stimulation) at dose 2.0 mg/kg; format: functional; procedure, shortened: as §2
Rattus norvegicus [16] = test: In vivo effect on prostaglandin and leukotriene mediated production in rat pleural cavity was assessed by the inhibition of LTE4 in 5-lipoxygenase/ cyclooxygenase at dose 25 mg/kg; format: functional; procedure, shortened: as §4
Rattus norvegicus [17] = test: In vivo effect on prostaglandin and leukotriene mediated production in rat pleural cavity was assessed by the inhibition of TxB2 in 5-lipoxygenase/ cyclooxygenase at dose 25 mg/kg

SMILES	inhibition [3] [%]	inhibition in vivo at 25 mg/kg (Rattus norvegicus [1]) [%]	inhibition in vivo at 25 mg/kg (Rattus norvegicus [2]) [%]	other results
CC1(Sc2ccccc2)C(=O)N(c2ccccc2)c2ncccc21 (centres undefined)		0	0	
CC(C)N1C(=O)C(C)(C)c2cccnc21	6	34	14	
CC1(C)C(=O)N(Cc2ccc(Cl)cc2)c2ncccc21	26	6	0	
CC1(C)C(=O)N(c2cc(Cl)cc(Cl)c2)c2ncccc21		49	33	
Cc1c(Cl)cccc1N1C(=O)C(C)(C)c2cccnc21	7	14	0	
CC1(C)C(=O)N(c2ccc(Cl)cc2Cl)c2ncccc21	20	16	8	
CC1(C)C(=O)N(c2cccc(C(F)(F)F)c2)c2ncccc21	34	35	10	
COc1ccc2c(c1)c(CC(=O)O)c(C)n2C(=O)c1ccc(Cl)cc1 [INDOMETHACIN]				inhibition in vivo at 2 mg/kg (Rattus norvegicus [12]): 88%; inhibition in vivo at 1 mg/kg (Rattus norvegicus [13]): 24%; inhibition in vivo at 1 mg/kg (Rattus norvegicus [14]): 48%; inhibition in vivo at 2 mg/kg (Rattus norvegicus [15]): 70%
CC1(C)C(=O)N(c2ccc(Cl)c(Cl)c2)c2ncccc21	0	26	25	inhibition in vivo at 25 mg/kg (Rattus norvegicus [16]): 46%; TxB2 inhibition (Rattus norvegicus [17]): 44%; inhibition [7]: 0%; inhibition in vivo at 25 mg/kg (Rattus norvegicus [8]): 26%; inhibition in vivo at 25 mg/kg (Rattus norvegicus [11]): 25%
CC1(C)C(=O)N(c2ccc(Cl)cc2)c2ncc(Br)cc21	34	29	0	
CC1(C)C(=O)N(c2ccc(Cl)cc2)c2ccccc21		0	0	
CC(C)(C(=O)[O-])c1cccnc1Nc1ccc(Cl)cc1.[Na+]	0			inhibition in vivo at 25 mg/kg (Rattus norvegicus [4]): 14%; inhibition in vivo at 25 mg/kg (Rattus norvegicus [16]): 76%; TxB2 inhibition (Rattus norvegicus [17]): 81%; inhibition [7]: 28%; ED50 (Rattus norvegicus [1]): 11.3 mg/kg; inhibition in vivo at 25 mg/kg (Rattus norvegicus [8]): 62%; inhibition in vivo at 25 mg/kg (Rattus norvegicus [9]): 34%; inhibition in vivo at 25 mg/kg (Rattus norvegicus [11]): 71%; ED50 (Rattus norvegicus [2]): 9.6 mg/kg
CC1(C)C(=O)N(c2ccc(F)cc2F)c2ncccc21	7	61	19	
CN1C(=O)C(C)(C)c2cccnc21		69	53	inhibition in vivo at 25 mg/kg (Rattus norvegicus [6]): 17%; inhibition in vivo at 25 mg/kg (Rattus norvegicus [8]): 69%; Inhibition (Rattus norvegicus [11]): 53%; inhibition in vivo at 25 mg/kg (Rattus norvegicus [11]): 53%
CC1(C)C(=O)Nc2ncccc21		46	38	

More lines, main results first:

inhibition [3] [%]	SMILES	inhibition in vivo at 25 mg/kg (Rattus norvegicus [1]) [%]	inhibition in vivo at 25 mg/kg (Rattus norvegicus [2]) [%]	other results
0	COCCSC1(C)C(=O)N(c2ccccc2)c2ncccc21 (centres undefined)	26	23	
23	CSc1ccc(N2C(=O)C(C)(C)c3cccnc32)cc1	29	37	
0	CC1(C)C(=O)N(c2ccccc2Cl)c2ncccc21	14	3	
0	CC1C(=O)N(c2ccccc2)c2ncccc21 (centres undefined)	29	18	
13	CCC1(C)C(=O)N(c2ccccc2)c2ncccc21 (centres undefined)	36	12	
13	CC1(C)C(=O)N(c2ccc(Cl)cc2)c2ncccc21			inhibition in vivo at 25 mg/kg (Rattus norvegicus [4]): 13%; inhibition in vivo at 25 mg/kg (Rattus norvegicus [5]): 31%; inhibition in vivo at 25 mg/kg (Rattus norvegicus [6]): 78%; inhibition [7]: 47%; ED50 (Rattus norvegicus [1]): 4.5 mg/kg; inhibition in vivo at 25 mg/kg (Rattus norvegicus [8]): 73%; inhibition in vivo at 25 mg/kg (Rattus norvegicus [9]): 65%; inhibition in vivo at 25 mg/kg (Rattus norvegicus [10]): 54%; Inhibition (Rattus norvegicus [11]): 83%; inhibition in vivo at 25 mg/kg (Rattus norvegicus [11]): 83%; ED50 (Rattus norvegicus [2]): 27.9 mg/kg
17	CC1(Cc2ccccc2)C(=O)N(c2ccccc2)c2ncccc21 (centres undefined)	9	0	
11	COc1ccc(N2C(=O)C(C)(C)c3cccnc32)cc1	63	42	inhibition in vivo at 25 mg/kg (Rattus norvegicus [4]): 0%; inhibition in vivo at 25 mg/kg (Rattus norvegicus [6]): 34%; inhibition in vivo at 25 mg/kg (Rattus norvegicus [8]): 63%; inhibition in vivo at 25 mg/kg (Rattus norvegicus [9]): 0%
13	CC1(C)C(=O)N(c2ccc(S(C)(=O)=O)cc2)c2ncccc21	42	0	
17	CC1(C)C(=S)N(c2ccc(Cl)cc2)c2ncccc21	41	42	
12	CCC1(CC)C(=O)N(c2ccccc2)c2ncccc21	13	0	
3	CC1(C)C(=O)N(c2cccc(Cl)c2)c2ncccc21	51	49	inhibition in vivo at 25 mg/kg (Rattus norvegicus [4]): 0%; inhibition in vivo at 25 mg/kg (Rattus norvegicus [16]): 59%; TxB2 inhibition (Rattus norvegicus [17]): 62%; inhibition [7]: 0%; inhibition in vivo at 25 mg/kg (Rattus norvegicus [8]): 51%; inhibition in vivo at 25 mg/kg (Rattus norvegicus [9]): 31%; inhibition in vivo at 25 mg/kg (Rattus norvegicus [11]): 49%
0	CC(C)c1ccc(N2C(=O)C(C)(C)c3cccnc32)cc1	29	6	
2	CC1(C)C(=O)N(Cc2ccccc2)c2ncccc21	12	12	
0	CC1(F)C(=O)N(c2ccccc2)c2ncccc21 (centres undefined)	50	35	
21	CSC1(C)C(=O)N(c2ccccc2)c2ncccc21 (centres undefined)	34	53	
11	CC1(C)C(=O)N(c2ccc(Br)cc2)c2ncccc21	46	55	
11	C[S+]([O-])c1ccc(N2C(=O)C(C)(C)c3cccnc32)cc1 (centres undefined)	39	0	
13	CCCCC1(C)C(=O)N(c2ccccc2)c2ncccc21 (centres undefined)	21	5	
